Laboratory results from ChEMBL document CHEMBL1127308, “Inhibition of human neutrophil elastase with peptidyl electrophilic ketones. 2. Orally active PG-Val-Pro-Val pentafluoroethyl ketones” (J Med Chem, 1994).
Active and inactive are the calls of the source. No cut-off for these calls is given here.

Columns and labels:
[1] = Half life determined from epimerization data at 37 degree C in human blood plasma; format: ADME, organism-based
How it was run: (§1)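 The L-L-L or L-L-D diastereomer was held at 37 °C in human blood serum (three individual donors) or human plasma, with a sealed D2O capillary inserted into the NMR tube for lock. Epimerization was followed by 19F NMR spectra, and the half-life was taken from these spectra.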

[2] = Half life determined from epimerization data at 37 degree C in human blood serum 2; format: ADME, organism-based, Plasma; how it was run: as §1
[3] = Half life determined from epimerization data at 37 degree C in human blood serum 3; format: ADME, organism-based, Plasma; how it was run: as §1
Cricetinae gen. sp. = test: In vivo inhibitory activity against HNE-induced pulmonary hemorrhage was determined in hamsters after oral administration of 25 mg/kg; format: functional
How it was run: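 Hamsters were dosed orally 30 min (one case 15 min) before intratracheal instillation of 20 or 10 μg HNE. After 1 h, lungs were lavaged with saline, and BAL hemoglobin was read at 536–546 nm against a Hgb standard curve. Inhibition was calculated versus vehicle controls, 6–19 hamsters per group, as mean ± SEM, with ANOVA and Dunnett's test (p ≤ 0.05).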

Pepsin A (Sus scrofa) = Pepsin A (Sus scrofa) (UniProt P00791); test: Tested for the ability to inhibit pepsin at 0.2 mM
Pepsin A (Sus scrofa), sequence (P00791 60-385 limits assumed): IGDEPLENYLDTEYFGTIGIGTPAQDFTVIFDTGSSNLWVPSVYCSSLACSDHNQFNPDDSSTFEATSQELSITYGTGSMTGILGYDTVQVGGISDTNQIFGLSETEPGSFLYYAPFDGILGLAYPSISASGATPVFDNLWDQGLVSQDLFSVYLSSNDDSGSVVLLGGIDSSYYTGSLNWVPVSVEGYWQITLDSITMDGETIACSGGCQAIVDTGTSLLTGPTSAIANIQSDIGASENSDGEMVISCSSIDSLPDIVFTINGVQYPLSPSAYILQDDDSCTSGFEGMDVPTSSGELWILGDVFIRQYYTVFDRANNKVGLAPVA

Rattus norvegicus [4] = test: In vivo inhibitory activity against HNE-induced pulmonary hemorrhage was determined in rats after oral administration of 50 mg/kg; format: functional
How it was run: (§2)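 Rats were dosed orally 45 min before intratracheal instillation of 100 μg HNE. After 1 h, lungs were lavaged with saline, and BAL hemoglobin was measured spectrophotometrically (536–546 nm) against a Hgb standard curve. Percent inhibition was calculated versus vehicle-treated controls, 5–10 rats per group, as mean ± SEM, with one-way ANOVA and Dunnett's test (p ≤ 0.05).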

Prothrombin (Bos taurus) = Prothrombin (Bos taurus) (UniProt P00735); test: Tested for the ability to inhibit bovine thrombin at 0.5 mM
[5] = Inhibition of HNE-induced pulmonary hemorrhage when the compound was administered before 30 or 45 min at the dose of 50 mg/kg; orally active; format: functional, organism-based; parameters: dose 50 mg/kg
Neutrophil elastase [6] = target: T1, Neutrophil elastase (Homo sapiens, UniProt P08246); test: In vitro inhibitory activity against human neutrophil elastase […]; parameters: dose 50 mg/kg
T1 sequence (P08246 whole entry): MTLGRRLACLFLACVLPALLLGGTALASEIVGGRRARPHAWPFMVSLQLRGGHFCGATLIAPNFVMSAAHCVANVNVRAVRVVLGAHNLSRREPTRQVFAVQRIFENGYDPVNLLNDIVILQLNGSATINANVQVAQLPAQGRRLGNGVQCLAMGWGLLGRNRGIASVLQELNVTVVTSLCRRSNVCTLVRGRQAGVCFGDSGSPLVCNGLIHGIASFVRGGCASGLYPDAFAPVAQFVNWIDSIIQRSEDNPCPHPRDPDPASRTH

[7] = target: T2, Cathepsin G (Homo sapiens) (UniProt P08311); test: Tested for the ability to inhibit human neutrophil cathepsin G at 0.5 mM
T2 sequence (whole entry): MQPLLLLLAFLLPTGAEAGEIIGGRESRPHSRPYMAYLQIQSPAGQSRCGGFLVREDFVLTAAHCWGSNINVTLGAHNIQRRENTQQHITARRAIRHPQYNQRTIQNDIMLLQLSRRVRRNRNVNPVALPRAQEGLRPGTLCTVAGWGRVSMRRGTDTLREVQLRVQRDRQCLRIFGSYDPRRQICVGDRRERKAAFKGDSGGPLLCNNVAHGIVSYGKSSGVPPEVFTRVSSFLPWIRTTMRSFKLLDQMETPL

Cathepsin B (Bos taurus) = Cathepsin B (Bos taurus) (UniProt P07688); test: Tested for the ability to inhibit bovine liver cathepsin B at 0.5 mM
[8] = target: T3, Neprilysin (Rattus norvegicus) (UniProt P07861); test: Tested for the ability to inhibit rat kidney enkephalinase at 0.5 mM
T3 sequence (whole entry): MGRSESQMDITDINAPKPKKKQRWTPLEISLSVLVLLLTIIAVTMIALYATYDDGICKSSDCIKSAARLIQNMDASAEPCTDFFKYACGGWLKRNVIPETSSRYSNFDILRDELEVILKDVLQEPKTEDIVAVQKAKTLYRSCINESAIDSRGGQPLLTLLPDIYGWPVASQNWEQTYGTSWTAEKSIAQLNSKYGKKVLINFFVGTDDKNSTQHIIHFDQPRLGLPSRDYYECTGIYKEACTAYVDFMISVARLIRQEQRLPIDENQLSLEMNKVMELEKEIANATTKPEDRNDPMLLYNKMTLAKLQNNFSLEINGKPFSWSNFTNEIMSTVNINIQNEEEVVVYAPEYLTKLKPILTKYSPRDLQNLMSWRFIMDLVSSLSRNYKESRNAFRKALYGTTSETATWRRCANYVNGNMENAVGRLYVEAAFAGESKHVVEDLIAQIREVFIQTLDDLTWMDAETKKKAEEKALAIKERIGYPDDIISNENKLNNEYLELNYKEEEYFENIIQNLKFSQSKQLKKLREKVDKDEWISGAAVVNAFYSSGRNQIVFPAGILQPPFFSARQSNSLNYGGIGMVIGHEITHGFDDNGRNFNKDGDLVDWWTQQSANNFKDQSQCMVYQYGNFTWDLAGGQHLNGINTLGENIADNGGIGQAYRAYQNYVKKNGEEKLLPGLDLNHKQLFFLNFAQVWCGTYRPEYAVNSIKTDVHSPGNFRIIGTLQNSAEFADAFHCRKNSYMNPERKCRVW

[9] = Half life determined from epimerization data at 25 degree C in buffered saline
[10] = Half life determined from epimerization data at 25 degree C in Tween 20 (81 mM); settings: Tween 20 solution (81 mM)
[11] = Inhibition of HNE-induced pulmonary hemorrhage when the compound was administered before 30 or 45 min at the dose of 50 mg/kg; Not orally active; format: functional, organism-based; parameters: dose 50 mg/kg
Neutrophil elastase [12] = target: T1, Neutrophil elastase; test: In vitro inhibitory activity against human neutrophil elastase was determined at a dose of 25 mg/kg; format: organism-based; parameters: dose 25 mg/kg
Rattus norvegicus [13] = test: In vivo inhibitory activity against HNE-induced pulmonary hemorrhage was determined in rats after oral administration of 25 mg/kg; format: functional; how it was run: as §2
Neutrophil elastase [14] = target: T1, Neutrophil elastase; test: In vitro inhibitory activity against human neutrophil elastase
How it was run: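 HNE was partially purified from human purulent sputum and assayed with MeO-Suc-Ala-Ala-Pro-Val-p-nitroanilide; the assay contained 10% v/v DMSO. Ki was found either from a double-reciprocal plot (four substrate × three inhibitor concentrations) or, assuming competitive inhibition, from three inhibitor concentrations at 0.2 mM substrate (≈Km) using v0/vi = 1 + [I]/Ki,app and Ki = Ki,app/(1 + [S]/Km). Inhibitor was 5–100-fold over enzyme, with no hydration correction.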

Neutrophil elastase [15] = target: T1, Neutrophil elastase; test: In vitro inhibitory activity against human neutrophil elastase was determined at a dose of 45 mg/kg; format: organism-based; parameters: dose 45 mg/kg
[16] = Inhibition of HNE-induced pulmonary hemorrhage when the compound was administered before 30 or 45 min at the dose of 50 mg/kg; not orally active; format: functional, organism-based; parameters: dose 50 mg/kg
Rattus norvegicus [17] = test: In vivo inhibitory activity against HNE-induced pulmonary hemorrhage was determined in rats after oral administration of 45 mg/kg; format: functional; how it was run: as §2
Neutrophil elastase [18] = target: T1, Neutrophil elastase; test: In vitro inhibitory activity against human neutrophil elastase was determined at a dose of 100 mg/kg; format: organism-based; parameters: dose 100 mg/kg
Rattus norvegicus [19] = test: In vivo inhibitory activity against HNE-induced pulmonary hemorrhage was determined in rats after oral administration of 100 mg/kg; format: functional; how it was run: as §2

Row | SMILES | Ki (Neutrophil elastase [6]) | inhibition in vivo at 25 mg/kg (Cricetinae gen. sp.) | inhibition in vivo at 50 mg/kg (Rattus norvegicus [4]) | Oral activity [5] | Oral activity [11] | also measured
1 | CC(C)C(NC(=O)[C@@H]1CCCN1C(=O)[C@@H](NC(=O)CCc1cccnc1)C(C)C)C(=O)C(F)(F)C(F)(F)F (some centres undefined) | – | 67% | – | Active | – | –
2 | CC(C)C(NC(=O)[C@@H]1CCCN1C(=O)[C@@H](NC(=O)c1ccc(S(=O)(=O)N2CCOCC2)cc1)C(C)C)C(=O)C(F)(F)C(F)(F)F (some centres undefined) | – | 30% | – | – | inactive | –
3 | CC(C)C(NC(=O)[C@@H]1CCCN1C(=O)[C@@H](NC(=O)CC(=O)N1CCOCC1)C(C)C)C(=O)C(F)(F)C(F)(F)F (some centres undefined) | – | – | – | – | – | Ki (Neutrophil elastase [12]): 70 nM; inhibition in vivo at 25 mg/kg (Rattus norvegicus [13]): 41%
4 | CC(C)[C@H](NC(=O)N(C)C)C(=O)N1CCC[C@H]1C(=O)N[C@H](C(=O)C(F)(F)C(F)(F)F)C(C)C | – | – | 70% | Active | – | Ki (Neutrophil elastase [14]): 261 nM
5 | CC(C)C(NC(=O)[C@@H]1CCCN1C(=O)[C@@H](NC(=O)c1ccc(C(=O)N2CCN(C(=O)N3CCOCC3)CC2)cc1)C(C)C)C(=O)C(F)(F)C(F)(F)F (some centres undefined) | – | 31% | – | – | inactive | –
6 | CC(C)C(NC(=O)[C@@H]1CCCN1C(=O)[C@@H](NC(=O)C(C(=O)N1CCOCC1)C(C)C)C(C)C)C(=O)C(F)(F)C(F)(F)F (some centres undefined) | – | 70% | – | Active | – | –
7 | CC(C)[C@H](NC(=O)c1ccco1)C(=O)N1CCC[C@H]1C(=O)N[C@H](C(=O)C(F)(F)C(F)(F)F)C(C)C | – | – | – | – | – | Ki (Neutrophil elastase [15]): 190 nM; Oral activity [16]: inactive; inhibition in vivo at 45 mg/kg (Rattus norvegicus [17]): 44%
8 | CC(C)C(NC(=O)[C@@H]1CCCN1C(=O)[C@@H](NC(=O)c1ccc(C(=O)NS(=O)(=O)c2ccc(Cl)cc2)cc1)C(C)C)C(=O)C(F)(F)C(F)(F)F (some centres undefined) | – | – | – | – | inactive | Ki (Neutrophil elastase [18]): 7 nM; inhibition in vivo at 100 mg/kg (Rattus norvegicus [19]): -30%
9 | CC(C)C(NC(=O)[C@@H]1CCCN1C(=O)[C@@H](NC(=O)c1ccc(C(=O)O)cc1)C(C)C)C(=O)C(F)(F)C(F)(F)F (some centres undefined) | – | -3% | – | – | inactive | –
10 | CC(C)C(NC(=O)[C@@H]1CCCN1C(=O)[C@@H](NC(=O)c1ccc(C(=O)N2CCOCC2)nc1)C(C)C)C(=O)C(F)(F)C(F)(F)F (some centres undefined) | – | 61% | – | – | – | –

Further lines, with some results ahead:

Row | Ki (Neutrophil elastase [6]) | SMILES | inhibition in vivo at 25 mg/kg (Cricetinae gen. sp.) | inhibition in vivo at 50 mg/kg (Rattus norvegicus [4]) | Oral activity [5] | Oral activity [11] | also measured
11 | 25 nM | CC(C)C(NC(=O)[C@@H]1CCCN1C(=O)[C@@H](NC(=O)c1ccc(C(=O)N2CCOCC2)cc1)C(C)C)C(=O)C(F)(F)C(F)(F)F (some centres undefined) | 74% | 69% | Active | – | half-life [1]: 30 min; half-life [2]: 30 min; half-life [3]: 30 min; inhibition (Pepsin A (Sus scrofa)): 40%; inhibition (Prothrombin (Bos taurus)): < 5%; inhibition [7]: 15%; inhibition (Cathepsin B (Bos taurus)): < 5%; inhibition [8]: < 5%; half-life [9]: > 200 h; half-life [10]: 70 min
12 | 59 nM | CC(C)C(NC(=O)[C@@H]1CCCN1C(=O)[C@@H](NC(=O)C1CCOCC1)C(C)C)C(=O)C(F)(F)C(F)(F)F (some centres undefined) | – | 71% | Active | – | –
13 | 170 nM | CC(C)C(NC(=O)[C@@H]1CCCN1C(=O)[C@@H](NC(=O)N1CCOCC1)C(C)C)C(=O)C(F)(F)C(F)(F)F (some centres undefined) | 69% | 69% | Active | – | –
14 | 43 nM | CC(C)C(NC(=O)[C@@H]1CCCN1C(=O)[C@@H](NC(=O)c1ccc(NC(=O)N2CCOCC2)cc1)C(C)C)C(=O)C(F)(F)C(F)(F)F (some centres undefined) | – | 26% | – | inactive | –
15 | 60 nM | CC(C)[C@H](NC(=O)CN1CCOCC1)C(=O)N1CCC[C@H]1C(=O)N[C@H](C(=O)C(F)(F)C(F)(F)F)C(C)C | – | 77% | Active | – | –
